Source: ChEMBL document CHEMBL4308899, “Design, synthesis and QSAR study of 2'-hydroxy-4'-alkoxy chalcone derivatives that exert cytotoxic activity by the mitochondrial apoptotic pathway” (Bioorg Med Chem, 2019)
Active and inactive are the calls of the source. The rule behind the calls is not given here.

Columns and labels:
PC-3 [1] = test: Antiproliferative activity against human PC3 cells after 72 hrs by CyQuant dye-based assay; type: functional, cell-based; settings: PC-3, 72 h
[2] = Antiproliferative activity against human HF6 cells after 48 hrs by CellTiter 96 AQueous one solution cell proliferation assay; type: functional, cell-based
PC-3 [3] = test: Antiproliferative activity against human PC3 cells after 48 hrs by CellTiter 96 AQueous one solution cell proliferation assay; type: functional, cell-based; settings: PC-3, 48 h
Outline: (§1)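 Cells plated at 8000/well; test agents dissolved in DMSO and tested at 80, 8, 0.8, 0.08 and 0.008 μg/mL for 48 h at 37°C, 5% CO2. PC3 and CaSki were grown in RPMI-1640, MCF7 in Eagle's MEM, with 10% FBS and 2 mM glutamine. Podophyllotoxin served as positive control. Viability read by MTS-type reagent absorbance at 450 nm. Triplicates in three independent experiments; IC50 by regression.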

MCF7 = test: Antiproliferative activity against human MCF7 cells after 48 hrs by CellTiter 96 AQueous one solution cell proliferation assay; type: functional, cell-based; settings: MCF7, 48 h; outline: as §1
Ca-Ski = test: Antiproliferative activity against human CaSki cells after 48 hrs by CellTiter 96 AQueous one solution cell proliferation assay; type: functional, cell-based; outline: as §1
PC-3 [4] = test: Cell cycle arrest in human PC3 cells assessed as accumulation at G1 phase at 8.2 uM after 48 hrs by RNAse/propidium iodide staining-based flow cytometric analysis (reference value: 55.6%); type: functional
PC-3 [5] = test: Induction of apoptosis in human PC3 cells assessed as formation of apoptotic bodies at IC50 after 48 hrs by acridine orange/ethidium bromide staining-based epifluorescence microscopic analysis; type: functional, cell-based
PC-3 [6] = test: Induction of apoptosis in human PC3 cells assessed as upregulation of Bax mRNA expression after 48 hrs by RT-PCR analysis; type: functional, cell-based
Outline: (§2)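 PC3 cells (1.25×10^5) were treated 48 h, then RNA was isolated. Bcl-2 and Bax mRNA were measured by RT-PCR with GAPDH as internal control.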

PC-3 [7] = test: Induction of apoptosis in human PC3 cells assessed as increase in caspase 3/7 activity by Caspase 3/7-Glo luminescence assay; type: functional, cell-based
Outline: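 PC3 cells (8000) were treated, and caspase-3/7 activity was then read by Caspase-Glo 3/7 luminescence. Results are relative luminescence units versus untreated control; paclitaxel was included as a comparator.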

PC-3 [8] = test: Induction of apoptosis in human PC3 cells assessed as chromatin condensation at IC50 after 48 hrs by acridine orange/ethidium bromide staining-based epifluorescence microscopic analysis; type: functional, cell-based
PC-3 [9] = test: Induction of apoptosis in human PC3 cells assessed as down regulation of Bcl2 mRNA expression after 48 hrs by RT-PCR analysis; type: functional, cell-based; outline: as §2
PC-3 [10] = test: Cell cycle arrest in human PC3 cells assessed as accumulation at sub-G1 phase at 8.2 uM after 48 hrs by RNAse/propidium iodide staining-based flow cytometric analysis (reference value: 0.00%); type: functional
PC-3 [11] = test: Cell cycle arrest in human PC3 cells assessed as accumulation at S phase at 8.2 uM after 48 hrs by RNAse/propidium iodide staining-based flow cytometric analysis (reference value: 19.7%); type: functional
PC-3 [12] = test: Induction of apoptosis in human PC3 cells assessed as plasma membrane blebbing at IC50 after 48 hrs by acridine orange/ethidium bromide staining-based epifluorescence microscopic analysis; type: functional, cell-based
PC-3 [13] = test: Cell cycle arrest in human PC3 cells assessed as accumulation at G2/M phase at 8.2 uM after 48 hrs by RNAse/propidium iodide staining-based flow cytometric analysis (reference value: 24.9%); type: functional
BJ = test: Cytotoxicity against human BJ cells after 48 hrs by CellTiter 96 AQueous one solution cell proliferation assay; type: cell-based
PC-3 [14] = test: Cell cycle arrest in human PC3 cells assessed as accumulation at G1 phase at 13.75 uM after 48 hrs by RNAse/propidium iodide staining-based flow cytometric analysis (reference value: 55.6%); type: functional
PC-3 [15] = test: Cell cycle arrest in human PC3 cells assessed as accumulation at S phase at 13.75 uM after 48 hrs by RNAse/propidium iodide staining-based flow cytometric analysis (reference value: 19.7%); type: functional
PC-3 [16] = test: Cell cycle arrest in human PC3 cells assessed as accumulation at G2/M phase at 13.75 uM after 48 hrs by RNAse/propidium iodide staining-based flow cytometric analysis (reference value: 24.9%); type: functional
PC-3 [17] = test: Cell cycle arrest in human PC3 cells assessed as accumulation at sub-G1 phase at 13.75 uM after 48 hrs by RNAse/propidium iodide staining-based flow cytometric analysis (reference value: 0.00%); type: functional
PC-3 [18] = test: Cell cycle arrest in human PC3 cells assessed as accumulation at G2/M phase at 11.81 uM after 48 hrs by RNAse/propidium iodide staining-based flow cytometric analysis (reference value: 24.9%); type: functional
PC-3 [19] = test: Cell cycle arrest in human PC3 cells assessed as accumulation at S phase at 11.81 uM after 48 hrs by RNAse/propidium iodide staining-based flow cytometric analysis (reference value: 19.7%); type: functional
PC-3 [20] = test: Cell cycle arrest in human PC3 cells assessed as accumulation at G1 phase at 11.81 uM after 48 hrs by RNAse/propidium iodide staining-based flow cytometric analysis (reference value: 55.6%); type: functional
PC-3 [21] = test: Cell cycle arrest in human PC3 cells assessed as accumulation at sub-G1 phase at 11.81 uM after 48 hrs by RNAse/propidium iodide staining-based flow cytometric analysis (reference value: 0.00%); type: functional
PC-3 [22] = test: Induction of apoptosis in human PC3 cells assessed as chromatin condensation at 0.005 uM after 48 hrs by acridine orange/ethidium bromide staining-based epifluorescence microscopic analysis; type: functional, cell-based
Outline: (§3)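 PC3 cells, 25000 per well in 24-well plates, treated 48 h; H2O2 30 min served as apoptosis control, boiling at 95°C for 10 sec as necrosis control. Cells then exposed to acridine orange/ethidium bromide (100 μg/mL each) and examined by fluorescence microscopy. Scored by nuclear morphology: chromatin condensation, orange condensed chromatin (late apoptosis), apoptotic bodies.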

PC-3 [23] = test: Cell cycle arrest in human PC3 cells assessed as accumulation at G1 phase at 0.12 uM after 48 hrs by RNAse/propidium iodide staining-based flow cytometric analysis (reference value: 55.6%); type: functional
PC-3 [24] = test: Cell cycle arrest in human PC3 cells assessed as accumulation at G2/M phase at 0.12 uM after 48 hrs by RNAse/propidium iodide staining-based flow cytometric analysis (reference value: 24.9%); type: functional
PC-3 [25] = test: Cell cycle arrest in human PC3 cells assessed as accumulation at S phase at 0.12 uM after 48 hrs by RNAse/propidium iodide staining-based flow cytometric analysis (reference value: 19.7%); type: functional
PC-3 [26] = test: Induction of apoptosis in human PC3 cells assessed as plasma membrane blebbing at 0.005 uM after 48 hrs by acridine orange/ethidium bromide staining-based epifluorescence microscopic analysis; type: functional, cell-based; outline: as §3
PC-3 [27] = test: Induction of apoptosis in human PC3 cells assessed as formation of apoptotic bodies at 0.005 uM after 48 hrs by acridine orange/ethidium bromide staining-based epifluorescence microscopic analysis; type: functional, cell-based; outline: as §3
PC-3 [28] = test: Cell cycle arrest in human PC3 cells assessed as accumulation at sub-G1 phase at 0.12 uM after 48 hrs by RNAse/propidium iodide staining-based flow cytometric analysis (reference value: 0.00%); type: functional

SMILES	IC50 [2] [µM]	IC50 (PC-3 [3]) [µM]	IC50 (MCF7) [µM]	IC50 (Ca-Ski) [µM]	IC50 (BJ) [µM]	also measured
O=C(/C=C/c1ccccc1O)c1ccccc1O						IC50 (PC-3 [1]): 10.3 µM
COc1cc(O)c(C(=O)/C=C/c2ccccc2)cc1I	> 50	> 50	> 50	> 50		
CCOc1ccc(C(=O)/C=C/c2ccccc2)c(O)c1		8.2	> 50		208	Activity (PC-3 [4]): 24.3%; Activity (PC-3 [5]): Active; Activity (PC-3 [6]): Active; Activity (PC-3 [7]): Active; Activity (PC-3 [8]): Active; Activity (PC-3 [9]): Active; Activity (PC-3 [10]): 17.9%; Activity (PC-3 [11]): 7.69%; Activity (PC-3 [12]): Active; Activity (PC-3 [13]): 50.1%
COc1cc(O)c(C(=O)/C=C/c2ccccc2)cc1Br	38.9	> 50	> 50	> 50		
CC(=O)Oc1ccc(C(=O)/C=C/c2ccccc2)c(O)c1	> 50	10	> 50	> 50	21.3	
O=C(/C=C/c1ccccc1)c1ccc(O)cc1O [2',4'-DIHYDROXYCHALCONE]		13.8	> 50		262	Activity (PC-3 [14]): 32.2%; Activity (PC-3 [5]): Active; Activity (PC-3 [6]): Active; Activity (PC-3 [7]): Active; Activity (PC-3 [8]): Active; Activity (PC-3 [9]): Active; Activity (PC-3 [15]): 10.7%; Activity (PC-3 [16]): 40.8%; Activity (PC-3 [17]): 16.3%; Activity (PC-3 [12]): Active
COc1ccc(C(=O)/C=C/c2ccccc2)c(O)c1	> 50	11.8	> 50		239	Activity (PC-3 [5]): Active; Activity (PC-3 [6]): Active; Activity (PC-3 [7]): Active; Activity (PC-3 [8]): Active; Activity (PC-3 [9]): Active; Activity (PC-3 [18]): 27.1%; Activity (PC-3 [19]): 16%; Activity (PC-3 [20]): 46.8%; Activity (PC-3 [12]): Active; Activity (PC-3 [21]): 13.6%
COc1cc([C@@H]2c3cc4c(cc3[C@H](O)[C@H]3COC(=O)[C@H]23)OCO4)cc(OC)c1OC [PODOFILOX]	0.0369	0.12	0.28	0.3	5	Activity (PC-3 [22]): Active; Activity (PC-3 [23]): 8.31%; Activity (PC-3 [24]): 47%; Activity (PC-3 [25]): 9.82%; Activity (PC-3 [26]): Active; Activity (PC-3 [27]): Active; Activity (PC-3 [28]): 35.6%
COc1ccc(C(=O)/C=C/c2ccccc2)c(O)c1I	> 50	34	> 50	> 50		
COc1ccc(C(=O)CCc2ccccc2)c(O)c1	> 50	> 50	> 50	> 50		
O=C(/C=C/c1ccccc1)c1ccc(OCc2ccccc2)cc1O		34.7	> 50	> 50		
CCCOc1ccc(C(=O)/C=C/c2ccccc2)c(O)c1		8.08	> 50	> 50	16	
COc1ccc(C(=O)/C=C/c2ccccc2)c(O)c1Br	> 50	47.8	> 50	> 50		
